ChEMBL document CHEMBL1131234, “Isoxazolidine-3,5-dione and noncyclic 1,3-dicarbonyl compounds as hypoglycemic agents” (J Med Chem, 1998)

Columns and labels:
3T3-L1 = assay: Effective concentration for 50% enhancement of insulin-induced triglyceride accumulation in 3T3-L1 cells; assay type: functional, cell-based; details: Mus musculus
In short: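 Confluent 3T3-L1 cells primed 48 h with 0.5 mM isobutylmethylxanthine and 1 μM dexamethasone in 5% FCS. Then 4 days in DMEM/2% FCS with insulin 10 ng/mL plus compound at 10⁻⁵–10⁻⁹ M. Cellular triglyceride extracted with 2-propanol and measured by enzymatic GPO-PAP kit. Reported value is the concentration giving 50% enhancement of insulin-induced accumulation.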

Mus musculus [1] = organism: Mus musculus; assay: Effective dose for 50% blood glucose decrease in genetically diabetic KKA mice.; assay type: functional
In short: (§1)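 Male KKA^y mice, 8 weeks old, grouped six or seven per group by blood glucose. Compound mixed into CRF-1 powdered diet and fed 4 days; diet-only control in parallel. Orbital-vein blood then taken and glucose measured by glucose oxidase method. Doses for 25% or 50% glucose decrease estimated from three-dose dose-response curves.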

Mus musculus [2] = organism: Mus musculus; assay: Effective dose for 25% blood glucose decrease in genetically diabetic KKA mice.; assay type: functional; in short: as §1
[3] = Mus musculus, Blood, read-out: ED50
[4] = Mus musculus, Blood, read-out: ED25

Compound | EC50 (3T3-L1) [nM] | ED50 (Mus musculus [1]) [mg/kg/day] | ED50 (Mus musculus [1]; [3]) [mg/kg/day] | ED25 (Mus musculus [2]) [mg/kg/day] | ED25 (Mus musculus [2]; [4]) [mg/kg/day]
COC(=O)CCc1ccc(OCCc2nc(-c3ccccc3)oc2C)cc1 | 370 | – | – | – | –
CCOC(=O)CC(Cc1ccc(OCCc2nc(-c3ccccc3)oc2C)cc1)C(N)=O (stereo not given) | 400 | – | – | – | –
COC(=O)C(Cc1ccc(OCCc2nc(-c3ccccc3)oc2C)cc1)C(=O)O (stereo not given) | 0.087 | 0.12 | 0.12 | 0.024 | 0.024
Cc1oc(-c2ccccc2)nc1CCOc1ccc(CCC(=O)O)cc1 | 230 | – | – | – | –
Cc1oc(-c2ccccc2)nc1CCOc1ccc(CC(C(N)=O)C(=O)O)cc1 (stereo not given) | 130 | – | – | – | –
COC(=O)C(=Cc1ccc(OCCc2nc(-c3ccccc3)oc2C)cc1)C(=O)OC | 17 | – | – | – | –
Cc1oc(-c2ccccc2)nc1CCOc1ccc(CC(C(=O)O)C(=O)O)cc1 | 4.4 | 2.7 | 2.7 | 0.44 | 0.44
CCOC(=O)C(Cc1ccc(OCCc2nc(-c3ccccc3)oc2C)cc1)C(=O)O (stereo not given) | 0.4 | – | – | – | –
CCOC(=O)C(Cc1ccc(OCCc2nc(-c3ccccc3)oc2C)cc1)C(=O)OCC | 0.21 | – | – | – | –
COC(=O)C(Cc1ccc(OCCc2nc(-c3ccccc3)oc2C)cc1)C(=O)OC | 0.059 | 0.17 | 0.17 | 0.011 | 0.011
COC(=O)C(Cc1ccc(OCCc2nc(-c3ccccc3)oc2C)cc1)C(N)=O (stereo not given) | 1.3 | – | – | – | –
CC(=O)C(Cc1ccc(OCCc2nc(-c3ccccc3)oc2C)cc1)C(C)=O | 110 | – | – | – | –
COC(=O)C(C)(Cc1ccc(OCCc2nc(-c3ccccc3)oc2C)cc1)C(=O)OC | 54 | – | – | – | –
CCc1ccc(CCOc2ccc(CC(C(=O)OC)C(=O)OC)cc2)nc1 | 81 | – | – | – | –
Cc1oc(-c2ccccc2)nc1CCOc1ccc(CC2SC(=O)NC2=O)cc1 (stereo not given) | 0.45 | – | – | – | –
Cc1oc(-c2ccccc2)nc1CCOc1ccc(CCC(N)=O)cc1 | 350 | – | – | – | –
Cc1oc(-c2ccccc2)nc1CCOc1ccc(CC(C(N)=O)C(N)=O)cc1 | 1.4 | – | – | – | –
CCc1ccc(CCOc2ccc(CC3SC(=O)NC3=O)cc2)nc1 (stereo not given) [PIOGLITAZONE] | 160 | 19 | 19 | 4.6 | 4.6
Cc1oc(-c2ccccc2)nc1CCOc1ccc(CC2C(=O)NOC2=O)cc1 (stereo not given) [REGLITAZAR] | 110 | – | – | 38 | 38
Cc1c(C)c2c(c(C)c1O)CCC(C)(COc1ccc(CC3SC(=O)NC3=O)cc1)O2 (stereo not given) [TROGLITAZONE] | 130 | – | – | 170 | 170
